Laboratory results published in ChEMBL document CHEMBL1148577, “Discovery of benzylidenebenzofuran-3(2H)-one (aurones) as inhibitors of tyrosinase derived from human melanocytes” (J Med Chem, 2006).

Assays:
[1] = biological target: T1, Tyrosinase (Homo sapiens) (UniProt P14679); assay: Inhibition of tyrosinase in human melanocytes at 0.1 mM; format: cell-based
T1 sequence (whole entry): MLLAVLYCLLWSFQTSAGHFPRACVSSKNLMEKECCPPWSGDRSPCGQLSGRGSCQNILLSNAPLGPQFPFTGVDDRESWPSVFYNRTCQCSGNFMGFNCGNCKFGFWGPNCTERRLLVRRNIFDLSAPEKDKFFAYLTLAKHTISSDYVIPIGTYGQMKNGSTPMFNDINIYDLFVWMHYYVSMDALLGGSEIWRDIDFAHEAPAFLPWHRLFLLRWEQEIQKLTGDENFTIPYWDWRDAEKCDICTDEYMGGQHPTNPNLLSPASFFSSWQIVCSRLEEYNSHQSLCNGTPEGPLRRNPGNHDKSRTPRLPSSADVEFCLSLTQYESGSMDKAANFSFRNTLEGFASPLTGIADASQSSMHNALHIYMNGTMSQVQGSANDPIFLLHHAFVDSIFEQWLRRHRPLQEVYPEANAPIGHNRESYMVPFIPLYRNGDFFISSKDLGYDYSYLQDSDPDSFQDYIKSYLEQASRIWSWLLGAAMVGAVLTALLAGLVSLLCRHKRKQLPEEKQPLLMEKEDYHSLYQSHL

[2] = biological target: T1, Tyrosinase (Homo sapiens); assay: Inhibition of tyrosinase in human white skin melanocytes at 0.01 mM; format: cell-based
[3] = biological target: T1, Tyrosinase (Homo sapiens); assay: Inhibition of tyrosinase in human white skin melanocytes at 0.1 mM; format: cell-based
[4] = biological target: T1, Tyrosinase (Homo sapiens); assay: Inhibition of tyrosinase in human dark skin melanocytes at 0.1 mM; format: cell-based
Rattus norvegicus = assay: Oral toxicity in rats administered at 5 g/kg, po; format: organism-based; conditions: in vivo, 5000 mg/kg
Method in brief: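 Acute oral toxicity following OECD 423 acute toxic class method in six female rats. Single dose of 5 g/kg test preparation (10% in xanthane gel). Six female controls received distilled water 2000 mg/kg. Daily observation for 14 days for mortality and signs of toxicity. GHS classification.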

Tyrosinase = biological target: T2, Tyrosinase (Homo sapiens, UniProt P14679); assay: Inhibitory activity against tyrosinase in human melanocytes; format: cell-based
T2 sequence (P14679 whole entry): T1 sequence (whole entry)

[5] = biological target: T1, Tyrosinase (Homo sapiens); assay: Inhibition of tyrosinase in human black skin melanocytes at 0.01 mM; format: cell-based
[6] = biological target: T1, Tyrosinase (Homo sapiens); assay: Inhibition of tyrosinase in human black skin melanocytes at 0.1 mM; format: cell-based
[7] = biological target: T1, Tyrosinase (Homo sapiens); assay: Inhibition of tyrosinase in human dark skin melanocytes at 0.01 mM; format: cell-based

SMILES	inhibition [1]	other results
COc1cc(/C=C2\Oc3cc(O)cc(O)c3C2=O)ccc1O	4%	–
CC(C)(C)c1ccc(/C=C2\Oc3cc(O)cc(O)c3C2=O)cc1	0%	–
O=C1/C(=C/c2ccccc2)Oc2cc(O)ccc21	0%	–
O=C1/C(=C/c2ccc(O)cc2)Oc2ccccc21	39%	–
O=C1/C(=C/c2ccccc2O)Oc2cc(O)cc(O)c21	4%	–

Further lines, with some results ahead:

inhibition [1]	SMILES	other results
0%	CCc1ccc(/C=C2\Oc3cc(O)ccc3C2=O)cc1	–
75%	O=C1/C(=C/c2ccc(O)cc2)Oc2cc(O)cc(O)c21	inhibition [2]: 38%; inhibition [3]: 75%; inhibition [4]: 67%; Activity (Rattus norvegicus): Non-toxic; IC50 (Tyrosinase): 38 µM; inhibition [5]: 39%; inhibition [6]: 66%; inhibition [7]: 32%
11%	COc1ccc(/C=C2\Oc3cc(O)cc(O)c3C2=O)cc1	–
5%	CCOc1ccc(/C=C2\Oc3cc(O)cc(O)c3C2=O)cc1	–
3%	O=C1/C(=C/c2ccccc2)Oc2cc(O)cc(O)c21	–
0%	CCc1ccccc1/C=C1\Oc2cc(O)cc(O)c2C1=O	–
5%	CCCc1ccc(/C=C2\Oc3cc(O)cc(O)c3C2=O)cc1	–
